Experimental data collected from several papers.
Each line is one published result; the experiments were not run side by side.
Target: Mitogen-activated protein kinase 9 (MAPK9, Homo sapiens, UniProt P45984)

With `O=C(NCCCC1CCCCC1)c1ccc(CNC(=O)c2cnn(-c3ccccc3)c2C(F)(F)F)cc1` the remaining binding was 85% (cell-free assay; competition with immobilised ligand; 0.1 µM).
With `Nc1ncc2c(n1)-c1c([nH]c3ccc(C#CC4CC4)cc13)CCCC2` the remaining binding was 81% (binding; competition with immobilised ligand; 1 µM).
`c1cncc(-c2cccc(Nc3nccc(NC4CCCCC4)n3)c2)c1` gave a remaining binding of 74% (binding; competition with immobilised ligand; 10 µM).
For `COc1cccc(CNC(=O)c2nc3scc(COCc4ccc(C(=O)O)cc4)c3c(=O)[nH]2)c1`, the remaining binding was 97.1% (cell-free assay; competition with immobilised ligand; 1 µM).
The remaining binding of `O=C(c1ccc(Nc2ncc(Cl)c(-c3cc4ccccc4s3)n2)cc1)N1CCC(N2CCCC2)CC1` is reported as 9.8% (binding; competition with immobilised ligand; 1 µM).
For `CC(C)(C)c1ccc(-c2nc(CBr)nn2-c2cccc(O)c2)cc1`, the remaining binding was 46% (cell-free assay; competition with immobilised ligand; 10 µM).
`C[C@H](c1ccc(F)cc1)N(Cc1cccc(C(=O)O)c1)C(=O)c1cnc2ccccc2c1` has a remaining binding of 81% (cell-free assay; competition with immobilised ligand; 1 µM).
`C[C@@H]1CCN(c2nccc(-c3cnn4ncccc34)n2)C1` gave a remaining binding of 64% (binding; 1 µM).
For `O=C(c1ccc(Nc2nccc(-c3cc4ccccc4s3)n2)cc1)N1CCC(N2CCCC2)CC1`, the remaining binding was 33% (binding; competition with immobilised ligand; 1 µM).
`N[C@H]1CCN(c2nccc(-c3cnn4ncccc34)n2)C1` has a remaining binding of 100% (binding; 1 µM).
With `CNC(=O)[C@@H]1CC[C@@H](n2c(-c3ccc4cnccc4c3)nc3ccc(C(=O)NCc4cccc(C(N)=O)c4)cc32)C1` the remaining binding was 67% (binding; competition with immobilised ligand; 1 µM).
With `CC1CCCN1c1nccc(-c2cnn3ncccc23)n1` (stereo not drawn) the remaining binding was 100% (binding; 1 µM).
With `CCN1CCN(Cc2ccc(C(=O)Nc3ccc(C)c(Oc4ccc5c(c4)CC(=O)N5)c3)cc2C(F)(F)F)CC1` the remaining binding was 29% (binding; competition with immobilised ligand; 1 µM).
With `CN(C)c1nccc(-c2cnn3ncccc23)n1` the remaining binding was 55% (binding; 1 µM).
With `CNCc1ccccc1-c1csc([C@H](C)Nc2nc(C)nc3cc(OC)c(OC)cc23)c1` the remaining binding was 71% (cell-free assay; competition with immobilised ligand; 1 µM).
